pIC50: −log10 of the molar value. The source made the active and inactive calls. The calls are words filed in the database; no cut-off is given here.
Key:
[1] = molecular target: T1, Fatty acid-binding protein, adipocyte (Homo sapiens, UniProt P15090); assay: Displacement of 1,8-ANS from FABP4 (unknown origin) at 25 uM incubated for 3 mins by fluorescence based analysis relative to control
In short: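 Single-concentration percent inhibition in the 1,8-ANS displacement assay with FABP4. Compound incubated with protein and probe in phosphate buffer for 3 min at room temperature; fluorescence read at ex 370/em 470 nm.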
Target sequence in this assay (P15090 2-132 limits assumed): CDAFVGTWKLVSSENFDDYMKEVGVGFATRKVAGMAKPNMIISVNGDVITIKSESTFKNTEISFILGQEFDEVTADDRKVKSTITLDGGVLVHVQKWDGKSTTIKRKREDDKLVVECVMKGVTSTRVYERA

3T3-L1 [2] = assay: Cytotoxicity against mouse 3T3-L1 cells assessed as reduction in cell viability at 100 uM incubated for 24 hrs by CCK8 assay; assay type: cell-based; conditions: 3t3-l1, 24 h
[3] = molecular target: Fatty acid-binding protein 5 (Homo sapiens, UniProt Q01469); assay: Displacement of 1,8-ANS from FABP5 (unknown origin) incubated for 3 mins by fluorescence based analysis
Chain of Fatty acid-binding protein 5 (Q01469 whole entry): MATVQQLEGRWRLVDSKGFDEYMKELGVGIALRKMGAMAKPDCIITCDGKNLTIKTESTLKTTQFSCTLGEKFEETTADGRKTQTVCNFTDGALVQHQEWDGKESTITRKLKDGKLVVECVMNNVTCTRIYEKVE

[4] = molecular target: T1, Fatty acid-binding protein, adipocyte; assay: Displacement of 1,8-ANS from FABP4 (unknown origin) incubated for 3 mins by fluorescence based analysis
In short: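 1,8-ANS displacement using purified recombinant FABP3, FABP4 or FABP5. Compound incubated with protein and 1,8-ANS in phosphate buffer for 3 min at room temperature. Fluorescence read at ex 370/em 470 nm. IC50 by nonlinear regression, mean ± SD of three independent experiments.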
Target sequence in this assay (P15090 whole entry): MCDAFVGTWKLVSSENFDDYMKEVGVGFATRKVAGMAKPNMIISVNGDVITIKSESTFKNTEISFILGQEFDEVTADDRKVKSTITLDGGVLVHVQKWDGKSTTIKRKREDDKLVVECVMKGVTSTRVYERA

[5] = Metabolic stability in mouse liver microsomes assessed as half life at 0.1 uM preincubated for 10 mins followed by NADPH addition and measured for 60 mins by LC-MS/MS analysis; assay type: ADME, Microsome; conditions: time 70 min
In short: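 Mouse liver microsomes 0.33 mg/mL in 0.1 M Tris pH 7.4 with 5 mM MgCl₂, 0.01% DMSO and 0.005% BSA. Compound final […]. Preincubated 10 min at 37 °C; reaction started with 1 mM NADPH. Samples at 0, 7, 17, 30 and 60 min quenched with cold methanol, then analysed by LC-MS/MS.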

3T3-L1 [6] = assay: Anti-lipolytic activity in mouse 3T3-L1 cells assessed as inhibition of forskolin-stimulated glycerol release at 80 uM preincubated for 24 hrs followed by forskolin stimulation for 1 hr; assay type: functional, cell-based; conditions: time 25.0 hrs

Row | inhibition [1] | pIC50 [3] | pIC50 [4] | half-life at 0.1 µM [5] | SMILES | Activity (3T3-L1 [2]) | Activity (3T3-L1 [6])
1 | 61% | – | – | – | Cc1noc(C)c1-c1ccc(S(=O)(=O)Nc2ccc(F)c(C(=O)O)c2)c2ccccc12 | – | –
2 | 74% | 4.77 | 4.92 | – | CC(C)c1ccccc1-c1ccc(S(=O)(=O)Nc2ccc(F)c(C(=O)O)c2)c2ccccc12 | – | –
3 | 95% | 5.05 | 5.58 | 102 min | COc1c(-c2ccc(F)cc2C)cc(S(=O)(=O)Nc2ccc(F)c(C(=O)O)c2)c2ccccc12 | – | inactive
4 | 74% | 5.09 | 4.90 | – | O=C(O)c1cc(NS(=O)(=O)c2ccc(-c3ccccc3OC(F)(F)F)c3ccccc23)ccc1F | – | –
5 | 73% | – | 5.08 | – | O=C(O)c1cc(NS(=O)(=O)c2ccc(-c3ccc(O)cc3)c3ccccc23)ccc1F | – | –

Continued, compound first:

Row | SMILES | inhibition [1] | pIC50 [3] | pIC50 [4] | half-life at 0.1 µM [5] | Activity (3T3-L1 [2]) | Activity (3T3-L1 [6])
6 | COc1c(-c2ccc(F)cc2Cl)cc(S(=O)(=O)Nc2ccc(F)c(CC(=O)O)c2)c2ccccc12 | 90% | 5.22 | 5.32 | – | Non-Toxic | –
7 | COc1c(-c2ccccc2C)cc(S(=O)(=O)Nc2ccc(F)c(CC(=O)O)c2)c2ccccc12 | 80% | 5.11 | 5.29 | – | – | –
8 | CCc1ccccc1-c1cc(S(=O)(=O)Nc2ccc(F)c(CC(=O)O)c2)c2ccccc2c1OC | 63% | 5.49 | 4.85 | – | – | –
9 | COc1c(-c2ccc(F)cc2)cc(S(=O)(=O)Nc2ccc(F)c(CC(=O)O)c2)c2ccccc12 | 95% | – | 5.33 | – | – | –
10 | COc1c(-c2ccccc2F)cc(S(=O)(=O)Nc2ccc(F)c(CC(=O)O)c2)c2ccccc12 | 87% | – | 5.28 | – | – | –
11 | COc1c(-c2ccccc2O)cc(S(=O)(=O)Nc2ccc(F)c(CC(=O)O)c2)c2ccccc12 | 86% | – | 5.10 | – | – | –
12 | O=C(O)c1cc(NS(=O)(=O)c2ccc(OCCC3CCCCC3)c3ccccc23)ccc1F | – | – | – | 23.5 min | – | –
13 | COc1c(-c2ccc(F)cc2F)cc(S(=O)(=O)Nc2ccc(F)c(CC(=O)O)c2)c2ccccc12 | 96% | – | 5.50 | – | – | –
14 | COc1c(-c2ccccc2C(C)C)cc(S(=O)(=O)Nc2ccc(F)c(CC(=O)O)c2)c2ccccc12 | 50% | 5.54 | – | 15.1 min | Non-Toxic | Active
